{"source": "ChEMBL document CHEMBL3632511", "about": "“Oxopyrido[2,3-d]pyrimidines as Covalent L858R/T790M Mutant Selective Epidermal Growth Factor Receptor (EGFR) Inhibitors” (ACS Med Chem Lett, 2015)", "key": {"[1]": {"biological_target": "T1, Epidermal growth factor receptor (Homo sapiens, UniProt P00533)", "T1 sequence (P00533 whole entry)": "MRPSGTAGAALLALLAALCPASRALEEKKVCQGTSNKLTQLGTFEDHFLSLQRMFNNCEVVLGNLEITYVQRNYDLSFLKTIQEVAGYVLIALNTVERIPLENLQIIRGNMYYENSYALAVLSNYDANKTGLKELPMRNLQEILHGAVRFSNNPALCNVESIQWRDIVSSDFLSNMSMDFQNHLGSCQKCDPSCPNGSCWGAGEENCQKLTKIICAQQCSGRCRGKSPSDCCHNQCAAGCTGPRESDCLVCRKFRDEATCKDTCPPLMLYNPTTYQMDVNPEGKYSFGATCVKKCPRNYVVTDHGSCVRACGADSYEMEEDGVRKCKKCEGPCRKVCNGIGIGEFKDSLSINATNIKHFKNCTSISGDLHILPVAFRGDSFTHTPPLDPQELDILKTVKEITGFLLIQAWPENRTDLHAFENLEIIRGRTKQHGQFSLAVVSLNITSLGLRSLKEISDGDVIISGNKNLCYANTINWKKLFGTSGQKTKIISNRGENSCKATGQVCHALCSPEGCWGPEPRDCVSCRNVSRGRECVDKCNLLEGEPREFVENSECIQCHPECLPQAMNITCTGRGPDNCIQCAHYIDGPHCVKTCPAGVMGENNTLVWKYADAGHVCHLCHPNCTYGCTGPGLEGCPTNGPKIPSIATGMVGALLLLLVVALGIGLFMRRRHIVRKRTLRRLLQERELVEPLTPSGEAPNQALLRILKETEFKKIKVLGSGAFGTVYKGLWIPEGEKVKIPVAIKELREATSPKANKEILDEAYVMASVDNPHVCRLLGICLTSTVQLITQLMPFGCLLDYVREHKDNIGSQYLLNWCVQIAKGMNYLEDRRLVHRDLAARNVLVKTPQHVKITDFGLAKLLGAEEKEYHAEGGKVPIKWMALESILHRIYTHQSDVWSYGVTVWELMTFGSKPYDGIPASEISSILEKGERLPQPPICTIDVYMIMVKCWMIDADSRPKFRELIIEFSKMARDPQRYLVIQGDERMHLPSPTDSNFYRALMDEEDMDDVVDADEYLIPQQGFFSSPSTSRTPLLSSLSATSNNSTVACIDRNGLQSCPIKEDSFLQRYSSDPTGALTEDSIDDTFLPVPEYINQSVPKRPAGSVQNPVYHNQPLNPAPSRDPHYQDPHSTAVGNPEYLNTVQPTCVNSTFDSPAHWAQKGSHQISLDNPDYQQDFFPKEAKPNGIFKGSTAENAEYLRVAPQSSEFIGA", "test": "Binding affinity to wild type EGFR (unknown origin)"}, "[2]": {"biological_target": "T2, Epidermal growth factor receptor (Homo sapiens, UniProt P00533, L858R/T790M)", "T2 sequence (P00533 25-1210 T790M/L858R limits assumed)": "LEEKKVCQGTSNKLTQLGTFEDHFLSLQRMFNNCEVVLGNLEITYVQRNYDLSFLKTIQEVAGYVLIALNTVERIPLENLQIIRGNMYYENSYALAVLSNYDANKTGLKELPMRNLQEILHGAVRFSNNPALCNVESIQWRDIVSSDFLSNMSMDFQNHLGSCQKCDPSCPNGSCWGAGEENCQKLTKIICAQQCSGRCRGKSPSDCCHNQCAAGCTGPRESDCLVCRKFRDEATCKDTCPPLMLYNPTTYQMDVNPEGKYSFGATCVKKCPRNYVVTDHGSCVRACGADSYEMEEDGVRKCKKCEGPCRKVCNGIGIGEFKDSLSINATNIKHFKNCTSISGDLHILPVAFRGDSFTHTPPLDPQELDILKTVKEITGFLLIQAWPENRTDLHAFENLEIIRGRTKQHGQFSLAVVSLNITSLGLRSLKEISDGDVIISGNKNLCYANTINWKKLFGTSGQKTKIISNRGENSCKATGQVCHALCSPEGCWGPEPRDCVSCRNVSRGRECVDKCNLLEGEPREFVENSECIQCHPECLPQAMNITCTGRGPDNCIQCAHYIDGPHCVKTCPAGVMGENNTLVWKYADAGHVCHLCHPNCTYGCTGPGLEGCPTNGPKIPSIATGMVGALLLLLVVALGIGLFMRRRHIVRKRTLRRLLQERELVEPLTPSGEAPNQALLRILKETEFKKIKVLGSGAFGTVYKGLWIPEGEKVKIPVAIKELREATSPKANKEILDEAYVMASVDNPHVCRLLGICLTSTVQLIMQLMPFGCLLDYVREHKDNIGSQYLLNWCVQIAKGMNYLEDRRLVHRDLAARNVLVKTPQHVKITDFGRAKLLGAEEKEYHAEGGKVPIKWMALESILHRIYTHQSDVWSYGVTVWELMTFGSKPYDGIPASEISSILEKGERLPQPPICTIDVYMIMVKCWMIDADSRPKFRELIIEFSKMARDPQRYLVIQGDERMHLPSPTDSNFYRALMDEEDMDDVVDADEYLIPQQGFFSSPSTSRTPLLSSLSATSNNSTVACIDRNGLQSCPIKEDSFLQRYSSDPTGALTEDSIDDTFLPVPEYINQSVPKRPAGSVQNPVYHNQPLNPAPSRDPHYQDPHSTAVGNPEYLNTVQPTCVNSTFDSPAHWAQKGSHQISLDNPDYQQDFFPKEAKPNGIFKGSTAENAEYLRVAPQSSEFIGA", "test": "Binding affinity to EGFR T790M/L858R double mutant (unknown origin)", "format": "protein assay"}, "[3]": {"system": "NCI-H1975", "test": "Cytotoxicity against human NCI-H1975 cells harboring EGFR L858R/T790M double mutant assessed as inhibition of cell proliferation after 72 hrs by CellTiter-Glo assay", "format": "functional, cell-based", "settings": "NCI-H1975, 72 h"}, "[4]": {"test": "Cytotoxicity against human HCC827 cells harboring EGFR 746 to 750 deletion mutant assessed as inhibition of cell proliferation after 72 hrs by CellTiter-Glo assay", "format": "functional, cell-based", "settings": "HCC827, 72 h"}, "[5]": {"system": "A-431", "test": "Cytotoxicity against human A431 cells expressing wild-type EGFR assessed as inhibition of cell proliferation after 72 hrs by CellTiter-Glo assay", "format": "cell-based", "settings": "A-431, 72 h"}, "[6]": {"biological_target": "T2, Epidermal growth factor receptor", "test": "Inhibition of EGFR L858R/T790M double mutant phosphorylation in human NCI-H1975 cells after 60 mins by mesoscale multiplex assay", "format": "cell-based"}, "[7]": {"biological_target": "Epidermal growth factor receptor (Homo sapiens, UniProt P00533, 746-750DEL)", "sequence (P00533 whole entry, looked up, stated change not applied)": "as the sequence (P00533 whole entry) above", "test": "Inhibition of EGFR 746 to 750 deletion mutant phosphorylation in human HCC827 cells after 60 mins by mesoscale multiplex assay", "format": "cell-based"}, "[8]": {"biological_target": "T1, Epidermal growth factor receptor", "test": "Inhibition of wild type EGFR phosphorylation in human A431 cells after 60 mins by mesoscale multiplex assay", "format": "cell-based, A-431"}, "[9]": {"test": "Selectivity ratio of IC50 for wild type EGFR phosphorylation in human A431 cells to IC50 for EGFR L858R/T790M double mutant phosphorylation in human NCI-H1975 cells", "format": "ADME, cell-based"}, "[10]": {"test": "Selectivity ratio of IC50 for wild type EGFR phosphorylation in human A431 cells to IC50 for EGFR 746 to 750 deletion mutant phosphorylation in human HCC827 cells", "format": "ADME, cell-based"}, "[11]": {"test": "Selectivity ratio of IC50 for human A431 cells expressing wild-type EGFR to IC50 for human NCI-H1975 cells harboring EGFR L858R/T790M double mutant", "format": "ADME, cell-based"}, "[12]": {"test": "Selectivity ratio of IC50 for human A431 cells expressing wild-type EGFR to IC50 for human HCC827 cells harboring EGFR 746 to 750 deletion mutant", "format": "ADME, cell-based"}, "[13]": {"system": "Mus musculus", "test": "In vivo inhibition of EGFR L858R/T790M double mutant phosphorylation in human NCI-H1975 cells xenografted in athymic nude mouse at 30 mg/kg, po measured at 4 hrs by mesoscale multiplex assay relative to control", "format": "functional", "how_it_was_run": "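Female athymic nude mice carried matrigel plugs holding 5 x 10⁶ H1975 cells, n = 3 per group. Control or compound given at 30 mg/kg po. Plugs and plasma taken 4 h after dosing. p-EGFR in plug measured by quantitative MSD assay, given as % p-EGFR/PRAS40 vs control.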"}, "[14]": {"organism": "Rattus norvegicus", "test": "Hepatobiliary toxicity in Sprague-Dawley rat measured for 4 days", "format": "organism-based", "settings": "in vivo, 96 h"}, "[15]": {"test": "Clearance in Sprague-Dawley rat at 1 mg/kg, iv", "format": "ADME, organism-based", "settings": "Sprague-Dawley, in vivo", "how_it_was_run": "(§1)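 Male Sprague Dawley rats, 3 animals per route; mean values. IV dose 1 mg/kg as a DMSO solution. Oral dose 10 mg/kg, in one of three vehicles by compound: 1% Pluronic F68/2% HPMC/15% HPBCD/82% water–methanesulfonic acid pH 4.5; 20% HPBCD/80% water–methanesulfonic acid pH 4.0; or 1% Pluronic F68/2% HPMC/97% water–methanesulfonic acid pH 4.0.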"}, "[16]": {"test": "Volume of distribution at steady state in Sprague-Dawley rat at 1 mg/kg, iv", "format": "ADME, organism-based", "settings": "in vivo, read-out: Vdss", "how_it_was_run": "as §1"}, "[17]": {"test": "Half life in Sprague-Dawley rat at 1 mg/kg, iv", "format": "ADME, organism-based", "settings": "in vivo", "how_it_was_run": "as §1"}, "[18]": {"test": "AUC (0 to infinity) in Sprague-Dawley rat at 10 mg/kg, po", "format": "ADME, organism-based", "set-up": "dose 10 mg/kg, route oral, time infinity", "settings": "Sprague-Dawley, in vivo", "how_it_was_run": "as §1"}, "[19]": {"test": "Oral bioavailability in Sprague-Dawley rat at 10 mg/kg", "format": "ADME, organism-based", "settings": "Sprague-Dawley, in vivo", "how_it_was_run": "as §1"}}, "data": [{"compound": "C=CC(=O)Nc1cccc(-n2c3nc(Nc4ccc(N5CCC(N(C)C)CC5)cc4OC)ncc3c(=O)n3ccnc23)c1", "values": [{"measurement": "Kd", "setting": "[1]", "value": 310, "unit": "nM"}, {"measurement": "Kd", "setting": "[2]", "value": 2.6, "unit": "nM"}]}, {"compound": "C=CC(=O)Nc1cccc(-n2c(=O)cc(C)c3cnc(Nc4ccc(N5CCOCC5)cc4OC)nc32)c1", "values": [{"measurement": "IC50", "setting": "[3]", "value": "> 10000", "unit": "nM"}]}, {"compound": "C=CC(=O)Nc1cccc(-n2c(=O)c(OC)c(C)c3cnc(Nc4ccc(N5CCN(C)CC5)cc4OC)nc32)c1", "values": [{"measurement": "IC50", "setting": "[3]", "value": 10, "unit": "nM"}, {"measurement": "IC50", "setting": "[4]", "value": 41, "unit": "nM"}, {"measurement": "IC50", "setting": "[5]", "value": 1390, "unit": "nM"}]}, {"compound": "C=CC(=O)Nc1cccc(-n2c(=O)cc(C)c3cnc(Nc4ccc(N5CCN(C(C)=O)CC5)cc4OC)nc32)c1", "values": [{"measurement": "IC50", "setting": "[3]", "value": 30, "unit": "nM"}, {"measurement": "IC50", "setting": "[4]", "value": 58, "unit": "nM"}, {"measurement": "IC50", "setting": "[5]", "value": "> 5000", "unit": "nM"}]}, {"compound": "C=CC(=O)Nc1cccc(-n2c(=O)cc(C)c3cnc(Nc4ccc(N5CCN(C)CC5)cc4OC)nc32)c1", "values": [{"measurement": "IC50", "setting": "[3]", "value": 4, "unit": "nM"}, {"measurement": "IC50", "setting": "[4]", "value": 12, "unit": "nM"}, {"measurement": "IC50", "setting": "[5]", "value": 1200, "unit": "nM"}, {"measurement": "IC50", "setting": "[6]", "value": 4, "unit": "nM"}, {"measurement": "IC50", "setting": "[7]", "value": 12, "unit": "nM"}, {"measurement": "IC50", "setting": "[8]", "value": 386, "unit": "nM"}, {"measurement": "Ratio IC50", "setting": "[9]", "value": 100}, {"measurement": "Ratio IC50", "setting": "[10]", "value": 100}, {"measurement": "Ratio IC50", "setting": "[11]", "value": "> 100"}, {"measurement": "Ratio IC50", "setting": "[12]", "value": "> 100"}, {"measurement": "inhibition in vivo at 30 mg/kg", "setting": "[13]", "value": 90, "unit": "%"}, {"measurement": "Activity", "setting": "[14]", "value": "Toxic"}, {"measurement": "clearance", "setting": "[15]", "value": 177, "unit": "mL/min/kg"}, {"measurement": "Vd", "setting": "[16]", "value": 7.8, "unit": "L/kg"}, {"measurement": "half-life", "setting": "[17]", "value": 3, "unit": "h"}, {"measurement": "AUC(0-inf)", "setting": "[18]", "value": 0.18, "unit": "µM·h"}, {"measurement": "bioavailability", "setting": "[19]", "value": 9.5, "unit": "%"}]}, {"compound": "C=CC(=O)Nc1cccc(-n2c(=O)c(OC)cc3cnc(Nc4ccc(N5CCN(C)CC5)cc4OC)nc32)c1", "values": [{"measurement": "IC50", "setting": "[3]", "value": 273, "unit": "nM"}, {"measurement": "IC50", "setting": "[4]", "value": 61, "unit": "nM"}, {"measurement": "IC50", "setting": "[5]", "value": 201, "unit": "nM"}]}]}
